Test results reported in ChEMBL document CHEMBL4364301 (Eur J Med Chem, 2019).

Experiments:
Assay type in all cases: functional
[1] = tested on: CWR22R; assay: Antiproliferative activity against human 22Rv1 cells assessed as reduction in cell growth incubated for 96 hrs by propidium iodide based 2D monolayer assay; details: 22Rv1, 96 h
Procedure, shortened: (§1)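 After 24 h recovery, compound in medium or medium alone (control wells) was added at 10 half-log concentrations from 0.0032 to 100 µM, in triplicate, with at most 0.3% DMSO. After 96 h, wells were PBS-washed, stained with 7 µg/ml PI and 0.1% Triton X-100, and fluorescence read at 530/620 nm. IC50 came from a 4-parameter fit, geometric mean.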

[2] = tested on: LNCaP; assay: Antiproliferative activity against human LNCAP cells assessed as reduction in cell growth incubated for 96 hrs by propidium iodide based 2D monolayer assay; procedure, shortened: as §1
[3] = tested on: VCaP; assay: Antiproliferative activity against human VCaP cells assessed as reduction in cell growth incubated for 96 hrs by propidium iodide based 2D monolayer assay
Procedure, shortened: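 VCaP cells in RPMI 1640 with 10% FCS at 37 °C, 5% CO2, seeded 4,000–20,000 cells/well and left 24 h before dosing. Compounds from DMSO stocks were diluted in half-log steps in medium, 10 concentrations 0.0032–100 μM, triplicate wells, max 0.3% DMSO. After 96 h, cells were washed, stained with 7 μg/ml propidium iodide plus 0.1% Triton X-100 for 1–2 h at room temperature, and fluorescence read at ex 530/em 620 nm.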

[4] = tested on: DU-145; assay: Antiproliferative activity against human DU145 cells assessed as reduction in cell growth incubated for 96 hrs by propidium iodide based 2D monolayer assay; details: DU-145, 96 h; procedure, shortened: as §1

CC(O)(CS(=O)(=O)c1ccccc1OC(F)(F)F)C(=O)Nc1cccc(S(F)(F)(F)(F)F)c1 (racemic)
IC50 [1]: 17.1 µM
IC50 [2]: 9 µM
IC50 [3]: 13.9 µM
IC50 [4]: 29.1 µM
